Read-outs that look alike come from different tables or passages of the source.
Experiments:
[1] = following intraperitoneal administration; cited from earlier work
[2] = type: in vivo, mice; settings: for Detection in the brain: oral administration; for Detection in plasma: mice sacrificed 12 h after food intake
In short: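 Male C57BL/6 mice, 7 weeks old, fed a high-fat diet with 1% w/w orange peel extract for 6 weeks, with 0.65% carnitine in drinking water. Tissues were homogenized under liquid nitrogen. Tissues, plasma (cardiac puncture, EDTA) and urine were extracted in methanol with 0.1% DMSO; taxifolin was the internal standard. Separation on a C30 column with a formic acid water/acetonitrile gradient; positive ESI, SRM. Values expressed as tissue–peel ratio.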

acetylcholinesterase = settings: cortex and hippocampus; cited from earlier work
[3] = test system: spatial learning impairments induced by Aβ1-42; settings: oral administration for four weeks; cited from earlier work
[4] = type: in vivo, mice; settings: by number of metabolites identified
In short: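 Male C57BL/6 mice, from 7 weeks old, given high-fat chow containing 1% w/w orange peel extract for 6 weeks, with 0.65% carnitine in water. Methanol/0.1% DMSO extracts were run by UHPLC on a C30 column at 40 °C, 0.1% formic acid water/acetonitrile gradient 2–100% B, 0.2 mL min−1, with Q-Exactive Orbitrap detection. Metabolites were assigned to parent PMFs by key-ion patterns.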

Row | SMILES | Detection in the brain [2] | Detection in plasma [2] | Detection in the testes ([2]; testes) | Detection in the kidney [2] | Detection in the liver [2] | other results
1 | COc1cc(-c2cc(=O)c3c(OC)c(OC)c(OC)c(OC)c3o2)ccc1O [4′-demethylnobiletin] |  |  |  |  |  | Detection in the brain [1]: detected in the brain
2 | COc1ccc(-c2cc(=O)c3cc(OC)c(OC)c(OC)c3o2)cc1OC [PMF 1, 6,7,8,3′,4′-pentamethoxyflavone] | found | detected | detected |  |  | 
3 | COc1ccc(-c2cc(=O)c3c(OC)c(OC)c(OC)c(OC)c3o2)cc1OC [PMF 3, nobiletin] | found | detected | not detected | detected | detected | Acetylcholinesterase activity (acetylcholinesterase): enhanced; Effect on spatial learning impairments induced by Aβ1-42, Morris water maze test [3]: prevent spatial learning impairments; Extent of metabolism among the 11 PMFs [4]: most extensively metabolized; Urine–peel ratio relative to other non-hydroxylated PMFs ([2]; urine): approximately two times higher
4 | COc1ccc(-c2oc3c(OC)c(OC)c(OC)c(OC)c3c(=O)c2OC)cc1OC [PMF 5, 3,5,6,7,8,3′,4′-heptamethoxyflavone] | found | detected | not detected |  | detected | 
5 | COc1ccc(-c2cc(=O)c3c(OC)c(OC)c(OC)c(OC)c3o2)cc1 [PMF 6, tangeretin] | found | detected | not detected | detected | detected | 
6 | COc1ccc(-c2cc(=O)c3c(O)c(OC)c(OC)c(OC)c3o2)cc1OC [PMF 8, 5-hydroxy-6,7,8,3′,4′-pentamethoxyflavone] | not detected |  | detected | detected | detected | Extent of metabolism among the 11 PMFs [4]: most extensively metabolized; Feces-peel ratio relative to that of PMF 11 ([2]; feces): twice as high; Testes-to-peel ratio relative to the detected major PMFs 1 and 4 ([2]; testes): 10 to 14 times

More lines, main results first:

Row | Detection in the brain [2] | Detection in plasma [2] | Detection in the testes ([2]; testes) | Detection in the kidney [2] | Detection in the liver [2] | SMILES | other results
7 | not detected |  |  |  | detected | COc1ccc(-c2oc3c(OC)c(OC)cc(O)c3c(=O)c2OC)cc1OC [PMF 9, 5-hydroxy-3,7,8,3′,4′-pentamethoxyflavone] | 
8 | found |  |  |  | detected | COc1ccc(-c2cc(=O)c3c(OC)c(OC)c(OC)cc3o2)cc1OC [PMF 10, sinensetin] | 
9 | not detected |  |  |  | not detected | COc1ccc(-c2oc3c(OC)c(OC)c(OC)c(O)c3c(=O)c2OC)cc1OC [PMF 11, 5-hydroxy-3,6,7,8,3′,4′-hexamethoxyflavone] | 

— publication PMC12519076 (RSC Advances, 2025)
